Rad51 HR inh: human RAD51 strand exchange inhibitors, primary screen, biochemical, fluorescence. DNA repair protein RAD51 homolog 1 (Homo sapiens), Q06609. hRad51 DNA strand exchange, fluorescence dequenching. inhibition, % at 10 µM. 200,000 compounds, 0.085% hits;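 active means inhibition above 40% at the single screening dose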;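 further: 0% = DMSO control wells and 100% = blanks with heterologous ssDNA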
Target sequence (Q06609 whole entry, looked up): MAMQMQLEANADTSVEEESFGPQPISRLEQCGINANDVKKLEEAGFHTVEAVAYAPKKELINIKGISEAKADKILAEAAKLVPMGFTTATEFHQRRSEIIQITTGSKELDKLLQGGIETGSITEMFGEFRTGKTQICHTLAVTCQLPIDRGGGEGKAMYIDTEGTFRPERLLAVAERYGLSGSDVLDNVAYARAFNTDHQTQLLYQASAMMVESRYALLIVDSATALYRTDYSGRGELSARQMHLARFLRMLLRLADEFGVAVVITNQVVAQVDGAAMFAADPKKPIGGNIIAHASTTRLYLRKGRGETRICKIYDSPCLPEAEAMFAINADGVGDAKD
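System: human Rad51 nucleoprotein filaments preassembled on unlabelled ssDNA. Reagent: labelled 47-mer dsDNA for strand exchange. Schedule: 30-min compound preincubation and 15-min exchange, both room temperature. Measured by: FRET fluorescence dequenching, excitation 485 nm, emission 520 nm. Read-out: Fluorescence-based percent inhibition, control- and blank-normalised. Benchmarks: plate controls and plate blanks.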
Lmaj promast: Leishmania major promastigote growth inhibition, primary screen; Leishmania major promastigotes, resazurin fluorescence viability; inhibition, % at 10 µM; 200,000 compounds, 9% hits; AID 1063, 2008; in the data active means inhibition above about 50%;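 further: promastigotes grown with compound for 44 hours at 28 °C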
PMI act satM6P: human PMI activators, high substrate, primary screen, biochemical, fluorescence intensity, near-saturating mannose 6-phosphate; Mannose-6-phosphate isomerase (Homo sapiens), P34949; coupled PMI enzyme assay, resazurin fluorescence, 20 min; hits give high values; 1 = untreated enzyme, 0 = substrate-free blank; activation factor at 20 µM; 190,000 compounds, 0.34% hits; AID 1216, 2008;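 active means activation factor of 2 or more at 20 µM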
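Test system: human phosphomannose isomerase with PGI, G6PDH, diaphorase coupling enzymes / Doses: 20 µM compound, 1% DMSO / Times: enzyme reaction with compound 20 min at room temperature / Measured by: Diaphorase-driven resazurin-to-resorufin fluorescence, excitation 544, emission 590 nm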
WT yeast gro inh: growth inhibition of WT strain, primary screen, mitochondrial fusion inhibitor project, WT and mutant strains, chemical genetic; 190,000 compounds, 2.1% hits; mitochondrial fusion phenotypic screen; inhibition, % at 10 µM; in the data active means inhibition above about 58%; tested in S. cerevisiae
PMI act: activators of human PMI, primary screen, biochemical, fluorescence intensity, near-Km mannose 6-phosphate; Mannose-6-phosphate isomerase (Homo sapiens), P34949; purified human PMI, coupled resazurin fluorescence, 20 min; hits give high values; 1 = vehicle control, 0 substrate-free wells; 190,000 compounds, 0.005% hits; activation factor at 20 µM;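 active means activation factor of 2 or more at 20 µM, relative to plate controls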
Calpain2 inh: inhibitors of pig calpain II, primary screen, biochemical, fluorogenic peptide substrate, 1536-well; purified calpain II, 30 min; inhibition, % at 16 µM; 220,000 compounds, 0.37% hits; AID 1236, 2008;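 active means inhibition above about 50%, limit read from the data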
* marks the source's active call; other numbers are inactive results; i = inactive; x = no result given. Sampled rows, rich in hits. Any-hit rate of the full collection: about 9.8%.

SMILES	Rad51 HR inh	Lmaj promast	PMI act satM6P	WT yeast gro inh	PMI act	Calpain2 inh
Cc1ccc(N(C(=O)c2ccco2)C2C=CS(=O)(=O)C2)cc1 (stereo not drawn)	-2	1	1	14	0.9	-7
CCOC(=O)C1(Cc2ccccc2)CCCN(Cc2ccc(OCC)c(CO)c2)C1 (stereo not drawn)	4	2	0.9	11	0.9	-5
CCOC(=O)C1=C(CN2CC(C)CC(C)C2)NC(=O)NC1c1ccc2c(c1)OCO2 (stereo not drawn)	4	33	0.9	12	0.9	16
Cc1ccc(OCc2n[nH]c(=S)n2C2CCCCC2)cc1	-10	-5	0.9	66*	0.8	61*
CCC(CC)COC(=O)C(C#N)c1nc2ccccc2nc1N1CCN(CC)CC1 (stereo not drawn)	4	100*	0.8	59	0.9	-108
Fc1cc(F)cc(NC(=S)N2CCC(c3ccccc3)C2)c1 (stereo not drawn)	x	2	1	21	1	-2
CCOC(=O)c1c(C)n(C)c2cc(Br)c(OC)cc12	-3	-1	0.9	18	0.9	20
CC(C)N1CCC(N2CCN(CCCc3ccccc3)CC2CCO)CC1 (stereo not drawn)	-2	-2	0.9	3	0.9	-1
COc1ccc(N2CC(C(=O)NCc3ccco3)CC2=O)cc1 (stereo not drawn)	-22	4	1.9	0	1.5	5
COc1ccc(C(CC(=O)c2ccc(C)cc2)C(C#N)C#N)cc1OC (stereo not drawn)	1	90*	1	-38	0.9	-30
CCN(c1ccccc1)S(=O)(=O)c1ccc(OC)c(NC(=O)Cn2cnc3c2c(=O)n(C)c(=O)n3C)c1	14	61*	1	3	1	12
COc1ccc(CNC(=O)CCCn2nc([N+](=O)[O-])cc2C)cc1	13	-6	1.1	-19	1.1	60*
Cc1cccc(NC(=O)c2ccc(S(=O)(=O)N3CCOCC3)cc2)n1	16	3	1	1	1.1	-14
CCCCN(CC)CCNC(=O)c1cc2c(=O)n(C)c3ccccc3c2n1C	0	77*	0.9	11	0.9	-47
O=C1OC(c2cccc([N+](=O)[O-])c2)C2(CCCC2)C(=O)C12CCCCC2 (stereo not drawn)	x	5	0.8	51	0.7	53*
C/C(N)=C(/C#N)C(=O)CSc1cc(C)c2cc(C)cc(C)c2n1	-5	18	1.4	13	1.4	-2
CC1=CC(C)(C)Nc2ccc(OC(=O)C(C)N3C(=O)c4ccccc4C3=O)cc21 (stereo not drawn)	-2	101*	0.8	6	0.8	i
Cc1nn(C)cc1CN1CCCC(C(=O)c2ccc(-c3ccccc3)c(F)c2)C1 (stereo not drawn)	x	97*	1	35	1	9
CCN1CCN(CCCN(Cc2ccco2)C(=S)Nc2cc(Cl)ccc2C)CC1	1	72*	1.1	-1	1	15
O=C(/C(=C/c1ccc(Cl)cc1)c1nc2ccccc2[nH]1)c1cccs1	-6	100*	1	43	0.9	-15
C=CCc1cc(Cl)ccc1OCCCNC(C)CC (stereo not drawn)	11	100*	1	11	1	2
NC(=O)c1ccsc1NC(=O)c1ccc(S(=O)(=O)N2CCCC2)cc1	10	56*	0.9	-8	1	30
COc1cc(/C=N/Nc2nc(Nc3ccc(C)cc3)nc(-n3nc(C)cc3C)n2)cc(OC)c1OC	6	100*	1	10	1	-229
CC(=O)N(C)C1=C(N2CCOCC2)C(=O)c2ccccc2C1=O	6	95*	0.7	16	0.7	7
COc1ccc(-n2ncc(Cl)c(Cl)c2=O)cc1	1	82*	1	-7	1	-2
SMILES	Rad51 HR inh	Lmaj promast	PMI act satM6P	WT yeast gro inh	PMI act	Calpain2 inh
COc1ccc(/C=N/Nc2ncnc3c2[nH]c2ccc(C)cc23)c(OC)c1OC	0	x	x	x	x	-14
CN1CCN(c2ccc(Cl)cc2NC(=O)C2COc3ccccc3O2)CC1 (stereo not drawn)	-2	99*	0.9	23	0.9	-18
CCN(CC#CCC(O)(c1ccccc1)c1ccccc1)C(C)C	4	87*	1.1	-19	1.2	-7
Cc1nc(NC(=O)CC(C)C)sc1-c1csc(Nc2ccc(Cl)cc2)n1	-8	35	0.8	81*	0.7	-231
CN1CCCN(C(=O)c2cc(-c3cccc4ccccc34)nc3ccccc23)CC1	14	x	x	x	x	-127
CN(C)CCCNC(=O)c1ccccn1	4	-5	1.1	-2	1	-10
CC(=Nc1ccc(C)cc1C)c1sc2ccccc2c1O	-24	10	0.9	79*	0.9	2
CCCOC(=O)c1ccc(NC(=O)CSC2=Nc3ccccc3C3CC=NN23)cc1 (stereo not drawn)	-6	98*	0.9	-4	0.9	-49
CCc1nn(CC(=O)NCCCN(CC)c2cccc(C)c2)c(=O)c2cc3occc3n12	-5	-3	0.9	5	1	7
Cc1c(C(=O)Nc2cccc(Cl)c2)oc2ccc(S(=O)(=O)N3CCC4(CC3)OCCO4)cc12	x	52*	1.1	18	1	-179
NS(=O)(=O)c1ccc(NC(=O)COC(=O)COc2cccc(C(F)(F)F)c2)cc1	-9	x	x	x	x	-25
CC(C)(C)C(=O)Nc1ccc(-c2cc3cc(Cl)ccc3o2)cc1	7	x	x	x	x	-24
CNS(=O)(=O)c1ccc(NC(=O)c2ccccn2)cc1	3	47	0.9	-5	1	4
COc1ccc(Cn2nnnc2C(c2cccs2)N2CCSCC2)cc1 (stereo not drawn)	-8	48	1	26	1	-3
COc1cccc(CN2CCN(Cc3cc4ccccc4[nH]3)CC2CCO)c1 (stereo not drawn)	x	x	x	x	x	-45
COc1ccc(N(CC(=O)NCCC2=CCCCC2)S(=O)(=O)c2ccc(C)cc2)cc1OC	-3	85*	0.9	6	0.9	6
Cc1cc(C)n(-c2nc(NCCN(C)C)c3c4c(sc3n2)COC(C)(C)C4)n1	x	x	x	x	x	-6
CC(=O)OCC(=O)N1N=C(c2ccc3ccccc3c2)CC1c1ccccc1 (stereo not drawn)	x	86*	1	68*	1	3
N=c1n(Cc2ccccc2)c2ccccc2n1CC(O)COc1ccccc1 (stereo not drawn)	-9	100*	1	32	1	29
CCN(CC(=O)Nc1ccccc1SC)Cc1nc2ccccc2c(=O)[nH]1	x	x	x	x	x	-5
CCc1ccc(NC(=O)COC(=O)c2ccc(Cl)c(S(=O)(=O)N3CCCCCC3)c2)cc1	-5	63*	0.9	3	0.8	21
O=C(O)CCN1CCOCC1	4	-1	1.1	-5	1.1	11

Screens as filed in PubChem BioAssay.
